TRPC4 potent = positive allosteric modulators of TRPC4, primary screen, cell-based, mouse TRPC4beta, HEK293 mu-opioid, Fluo-4 calcium; Short transient receptor potential channel 4 (Mus musculus), Q9QUQ5; DAMGO EC20, Fluo-4 Ca2+ flux; stronger effect = higher value; B-score at 10 µM; 310,000 compounds, 0.42% hits;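 active means B-score of calcium response area above 5 SD of library B-scores, with initial fluorescence ratio within 5 SD of library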;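 further: B-score of integrated fluorescence ratio over time as area under calcium response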
TRPC6 act = mouse TRPC6 channel activators, primary screen, cell-based, HEK293, membrane potential dye. Short transient receptor potential channel 6 (Mus musculus), Q61143. B-score at 10 µM. HEK293-TRPC6 membrane potential dye fluorescence; stronger effect = higher value. 310,000 compounds, 0.13% hits;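 active means B-score of the integrated fluorescence ratio above library mean plus 3 SD, and starting fluorescence ratio within library mean plus 5 SD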;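 further: higher score means more depolarization so channel activation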
Target sequence (Q61143 whole entry, looked up): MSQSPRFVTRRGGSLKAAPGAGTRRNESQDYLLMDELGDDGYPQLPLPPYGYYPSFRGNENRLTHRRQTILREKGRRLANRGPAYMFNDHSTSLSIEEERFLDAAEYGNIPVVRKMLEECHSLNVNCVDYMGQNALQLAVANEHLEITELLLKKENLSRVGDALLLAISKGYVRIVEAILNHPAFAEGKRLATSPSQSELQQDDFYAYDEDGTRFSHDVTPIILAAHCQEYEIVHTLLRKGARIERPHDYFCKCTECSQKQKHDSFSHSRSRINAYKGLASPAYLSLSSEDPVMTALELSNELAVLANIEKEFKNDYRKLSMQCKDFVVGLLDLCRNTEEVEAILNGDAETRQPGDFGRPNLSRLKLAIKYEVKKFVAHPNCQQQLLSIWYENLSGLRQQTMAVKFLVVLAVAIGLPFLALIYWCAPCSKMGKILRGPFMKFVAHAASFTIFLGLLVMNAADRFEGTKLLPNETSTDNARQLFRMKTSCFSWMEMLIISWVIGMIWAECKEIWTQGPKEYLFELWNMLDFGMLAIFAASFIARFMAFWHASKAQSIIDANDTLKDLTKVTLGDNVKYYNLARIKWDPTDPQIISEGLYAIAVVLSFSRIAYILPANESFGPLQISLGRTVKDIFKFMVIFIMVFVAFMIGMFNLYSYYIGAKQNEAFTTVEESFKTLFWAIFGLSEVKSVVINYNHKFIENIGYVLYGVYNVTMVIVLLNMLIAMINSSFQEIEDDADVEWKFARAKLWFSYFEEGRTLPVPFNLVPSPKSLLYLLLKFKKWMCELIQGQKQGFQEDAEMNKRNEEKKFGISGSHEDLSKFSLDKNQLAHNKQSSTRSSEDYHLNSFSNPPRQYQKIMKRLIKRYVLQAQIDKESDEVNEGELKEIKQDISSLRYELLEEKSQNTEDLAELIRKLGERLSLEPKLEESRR
TRPC4 act = activators of mouse TRPC4 channel, primary screen, Fluo4 calcium, HEK293 TRPC4beta/mu-opioid cells; Fluo4 calcium fluorescence; stronger effect = higher value; B-score at 10 µM; 310,000 compounds, 0.49% hits; AID 2237, 2010;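 active means B-score above 5 SD of library B-scores, and initial fluorescence ratio not above library mean plus 5 SD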;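 further: positive B-score marks a calcium rise read as TRPC4 activation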
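Assay system: HEK293 cells stably co-expressing mouse TRPC4beta and mu-opioid receptor / Timing: Fluo4 dye loading 45 min at room temperature, 110 s recording / Signal: Fluo4 calcium-sensitive dye fluorescence, kinetic, 1 Hz baseline / Read-out: integrated baseline-normalised fluorescence ratio, converted to per-well B score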
TRPC6 inhibitor = mouse TRPC6 channel inhibitors, primary screen, cell-based, HEK293, membrane potential dye | AID 2553, 2010 | B-score at 10 µM | ACh-evoked depolarization; stronger effect = lower value | Short transient receptor potential channel 6 (Mus musculus), Q61143 | 310,000 compounds, 1.1% hits;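 active means B-score under library mean minus 3 SD, initial fluorescence not abnormally high, positive integrated signal ratio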;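 further: B-score derived from integrated fluorescence ratio over the kinetic read; more negative B-score means stronger inhibition of depolarization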
TRPC4 inh = inhibitors of mouse TRPC4 channel, primary screen, Fluo4 calcium, HEK293 TRPC4beta/mu-opioid cells; AID 2247, 2010; 300,000 compounds, 0.39% hits; Short transient receptor potential channel 4 (Mus musculus), Q9QUQ5; B-score at 10 µM; DAMGO-evoked Fluo4 calcium flux; stronger effect = lower value;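 active means B-score over 3 SD under the library average, no early fluorescence shift, positive overall ratio signal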
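material = TRPC4beta/mu-opioid receptor HEK293 cell line | probe or stimulus = sequential submaximal and maximal DAMGO stimulation | compound dosing = one concentration per compound | measured by = Fluo4 Ca2+ flux fluorescence | evaluation = integrated fluorescence ratio relative to baseline, converted to per-well B score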
* = called active by the depositor; i = inactive. This is a sample that favours compounds with a hit; in the whole collection about 2.3% have one here.

SMILES	TRPC4 potent	TRPC6 act	TRPC4 act	TRPC6 inhibitor	TRPC4 inh
Nc1nc(-c2ccc(-n3nncc3-c3ccco3)cc2)cs1	i	i	i	i	-5*
Cc1ccnc(NS(=O)(=O)c2ccc(N)cc2)n1	i	i	i	i	i
Cc1ccc(C(=O)N/C(=C\c2ccco2)C(=O)NCCN2CCOCC2)cc1C	i	i	i	i	i
O=C(NC1CC1)C1=C[C@H](C2CCCCC2)C[C@H](OCc2ccc(CO)cc2)O1	i	i	249*	i	-6*
COc1cccc(CC2(CO)CCCN(Cc3ccccc3-c3ccco3)C2)c1 (stereo unspecified)	i	i	43*	i	-7*
CCCCCCc1cc2cc(-c3nnc(-c4cc(OC)c(OC)c(OC)c4)o3)c(=O)oc2cc1O	40*	i	i	i	i
COc1ccccc1/C=C/CN1CCC(n2nccc2NC(=O)CCc2ccccc2)CC1	i	i	i	i	i
CCCCN(CC)CCNC(=O)c1cc2c(=O)n(C)c3ccccc3c2n1C	14*	i	67*	i	i
CCOC(=O)CC(NS(=O)(=O)c1ccc(OC)c(C)c1)c1cccc([N+](=O)[O-])c1 (stereo unspecified)	i	i	i	i	-6*
CCN1CCN(C(c2cc3cccc(C)c3[nH]c2=O)c2nnnn2Cc2ccccc2)CC1 (stereo unspecified)	i	i	76*	i	i
O=[N+]([O-])c1cccc(N(CC(O)CN2CCCC2)S(=O)(=O)c2ccccc2)c1 (stereo unspecified)	i	i	i	i	-8*
Cc1ccc(C(=O)Nc2ccc(N3CCCC3)cc2)cc1	i	i	i	i	i
CC(Sc1nc2ccccc2c(=O)n1CC1CCCO1)C(=O)Nc1ccc(S(N)(=O)=O)cc1 (stereo unspecified)	i	i	i	i	i
CCCN(CCC)CCCNC(=O)c1cc2c(=O)n(CC)c3ccccc3c2s1	i	i	50*	i	i
Cc1ccc(-n2cc(CNC(C)Cn3cncn3)c(-c3ccc(F)cc3)n2)cc1 (stereo unspecified)	i	i	64*	i	i
O=C(N/N=C\c1ccc(Cl)s1)C1COc2ccccc2O1 (stereo unspecified)	i	i	70*	i	i
Cc1sc2ncnc(N(C)Cc3cccs3)c2c1C	i	i	i	i	i
COc1ccc(C(CNC(=O)c2ccc(S(=O)(=O)Nc3ccc(F)cc3)cc2)N(C)C)cc1 (stereo unspecified)	i	i	66*	i	i
COCCCNC(=O)c1ccc2c(c1)OCO2	i	i	i	i	i
Cc1ccc2cc(C(c3nnnn3C3CCCC3)N3CCOCC3)c(=O)[nH]c2c1C (stereo unspecified)	i	i	i	i	i
Cc1onc(-c2c(Cl)cccc2Cl)c1CO/N=C(\C#N)c1c(Cl)cccc1Cl	i	i	i	i	i
CCN(CC)CCCNC(=O)c1cc2c(-c3ccc(Cl)cc3)nn(C)c2s1	16*	i	72*	i	i
CN(CC(=O)OCC(=O)c1c(N)n(C)c(=O)n(C)c1=O)S(=O)(=O)c1ccc(Cl)cc1	i	i	i	i	i
CC(C)NC(=S)NCc1cccs1	i	i	i	i	i
O=C(NCCOc1ccccc1)c1ncn[nH]1	i	i	i	i	i
SMILES	TRPC4 potent	TRPC6 act	TRPC4 act	TRPC6 inhibitor	TRPC4 inh
COc1cc(C=O)ccc1OC(=O)c1ccncc1	i	i	i	i	i
CCOc1ccc(NC(C(=O)Nc2cccc(C(C)=O)c2)c2ccccc2)cc1 (stereo unspecified)	i	i	i	i	i
COCCCNCCCOc1ccc(Cl)cc1C(C)(C)C	i	i	i	i	i
C=CCc1cc(Cl)ccc1OCCCNCCO	14*	i	i	i	i
CN(C)C(CNC(=S)Nc1ccccc1)c1cccnc1 (stereo unspecified)	i	i	75*	i	i
Cc1ccc(N2CCN(C(=O)c3ccccc3F)CC2)c(C)c1	i	i	i	i	-7*
CCn1c(C)cc(/C=C2/SC(=S)NC2=O)c1C	i	i	i	i	i
C=CCN1CC(=O)N2C(c3ccccc3)c3[nH]c4ccccc4c3C[C@H]2C1=O (stereo partly specified)	13*	i	i	i	i
COC(=O)Cn1c(=NC(=O)C2COc3ccccc3O2)sc2cc(S(N)(=O)=O)ccc21 (stereo unspecified)	i	i	i	i	i
COC(=O)NCC(c1cccnc1)N1CCN(c2ccccc2OC)CC1 (stereo unspecified)	i	i	69*	i	i
CCCn1c(N)c(C(=O)CSc2n[nH]c(-c3ccc(C)cc3)n2)c(=O)[nH]c1=O	123*	i	i	i	i
CC(=O)NNc1cc(C)nc(N)n1	i	i	i	i	i
CCCCc1nc2cc(C(=O)NCc3ccccn3)ccc2o1	i	i	i	i	i
Cc1ccc(-c2nc3cnccn3c2Nc2ccc3c(c2)OCO3)cc1	i	i	i	-5.7*	i
CCOC(=O)C1=NNC(C(=O)c2ccccc2)C1c1ccc(C)cc1 (stereo unspecified)	i	i	i	i	-8*
Cn1c(=O)[nH]c(=O)c2cc(C(=O)c3cc(F)ccc3O)cnc21	i	i	i	i	i
Cc1ccc(OS(=O)(=O)c2ccc(N3C(=O)CCC3=O)cc2)cc1	i	i	i	i	i
Clc1ccc(-c2c[n+]3c(n2-c2ccccc2)SCC3)cc1	i	i	i	i	i
CCSc1c([N+](=O)[O-])c(=O)n(-c2ccccc2)c2ccccc12	i	i	i	i	i
CN(C)CCNC(=O)c1cc(Sc2ccc(F)cc2)nc2ccccc12	31*	i	i	i	i
CC(C)c1ccc(OCC(=O)Nc2cccc3c2CCCC3)cc1	i	i	i	i	i
CN(C)C(CNC(=O)C1CCN(S(=O)(=O)c2cccc(C(F)(F)F)c2)CC1)c1ccccc1 (stereo unspecified)	i	i	48*	i	-8*
CCCN1CCN(C(=S)NCc2ccc(Cl)cc2)CC1	22*	i	i	i	i
O=C(N/N=C/c1ccsc1)c1ccc2ccccc2n1	17*	i	i	i	i

Screens from PubChem.
